In ChEMBL document CHEMBL3045963, “Synthesis of nalidixic acid based hydrazones as novel pesticides” (2010):
≈ marks a conversion by molar mass, not a printed value.

These compounds were tested on Callosobruchus maculatus (assay: Insecticidal activity against adult Callosobruchus maculatus assessed as mortality at 0.1% at 27 +/-1 degC after 24 hr by contact based film residue method). Settings: not given.
Assay type: functional
Procedure, shortened: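 Lab-reared adults, 2-5 days old, exposed to a dry film: 1 mL of 0.1% compound solution in dichloromethane is swirled in a 90 mm Petri plate and dried 3-5 min. Ten adults per plate are held at 27 ± 1 °C and 70% RH. Mortality is scored at 24 h, with no response to touch counted as dead. Triplicates, solvent control, malathion reference.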

Compared with `CCn1cc(C(=O)N/N=C/c2ccc(O)c(OC)c2)c(=O)c2ccc(C)nc21`, `CCOc1cc(/C=N/NC(=O)c2cn(CC)c3nc(C)ccc3c2=O)ccc1O` is higher in mortality: 20% for the first, 22% for the second.

`CCn1cc(C(=O)N/N=C/c2cc(OC)c(OC)c(OC)c2)c(=O)c2ccc(C)nc21` and `CCn1cc(C(=O)N/N=C/c2cccc(Cl)c2)c(=O)c2ccc(C)nc21` are the same in mortality: 10% for the first, 10% for the second.

First: CCn1cc(C(=O)N/N=C/c2ccccn2)c(=O)c2ccc(C)nc21
Second: CCn1cc(C(=O)N/N=C/c2ccccc2Cl)c(=O)c2ccc(C)nc21
The mortality of the first is lower: 10% for the first, 30% for the second.

`CCn1cc(C(=O)N/N=C/c2ccc(F)cc2)c(=O)c2ccc(C)nc21` and `CCn1cc(C(=O)N/N=C/c2ccc(Cl)cc2)c(=O)c2ccc(C)nc21` are the same in mortality: 10% for the first, 10% for the second.

Each compound was assayed on Tribolium castaneum (assay: Insecticidal activity against adult Tribolium castaneum (red flour beetle) in compound pre-treated green gram grains assessed as mortality at 20 mg/kg after 48 hr by feeding based residue method). Settings: in Vigna radiata.
Assay type: functional
Procedure, shortened: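 Green gram grains are treated with compound in dichloromethane (0.6 mg in 5 mL) at 20 mg active ingredient per kg grain (0.002%). Ten adults are released onto 10 g of treated grain in a plastic box. Mortality is recorded after 48 h. Triplicate, solvent-treated control.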

In the case of `CCn1cc(C(=O)N/N=C/c2ccccc2Cl)c(=O)c2ccc(C)nc21`, the mortality at 20 mg/kg was 10%.

Each compound was assayed on Macrophomina phaseolina (assay: Fungicidal activity against Rhizoctonia bataticola by poisoned food technique). Settings: read-out: ED50 (the source's name).
Assay type: functional

`CCn1cc(C(=O)N/N=C/c2ccc(O)c(OC)c2)c(=O)c2ccc(C)nc21` and `CCOc1cc(/C=N/NC(=O)c2cn(CC)c3nc(C)ccc3c2=O)ccc1O` are within 1.5-fold of each other in EC50: 528 µg/mL (≈ 1390 µM) for the first, 400 µg/mL (≈ 1010 µM) for the second.

Compared with `CCn1cc(C(=O)N/N=C/c2cc(OC)c(OC)c(OC)c2)c(=O)c2ccc(C)nc21`, `CCn1cc(C(=O)N/N=C/c2cccc(Cl)c2)c(=O)c2ccc(C)nc21` is 2.5-fold higher in EC50: 201 µg/mL (≈ 474 µM) for the first, 504 µg/mL (≈ 1370 µM) for the second.

Going from `CCn1cc(C(=O)N/N=C/c2ccccn2)c(=O)c2ccc(C)nc21` to `CCn1cc(C(=O)N/N=C/c2ccccc2Cl)c(=O)c2ccc(C)nc21`, the EC50 rises from 372 µg/mL (≈ 1110 µM) to 593 µg/mL (≈ 1610 µM) (1.6-fold).

First: CCn1cc(C(=O)N/N=C/c2ccc(F)cc2)c(=O)c2ccc(C)nc21
Second: CCn1cc(C(=O)N/N=C/c2ccc(Cl)cc2)c(=O)c2ccc(C)nc21
The EC50 of the first is 1.5-fold lower: 244 µg/mL (≈ 692 µM) for the first, 371 µg/mL (≈ 1000 µM) for the second.

Each compound was assayed on Rhizoctonia solani (assay: Fungicidal activity against Rhizoctonia solani by poisoned food technique). Settings: read-out: ED50 (the source's name).
Assay type: functional

`CCn1cc(C(=O)N/N=C/c2ccc(O)c(OC)c2)c(=O)c2ccc(C)nc21` and `CCOc1cc(/C=N/NC(=O)c2cn(CC)c3nc(C)ccc3c2=O)ccc1O` are within 1.5-fold of each other in EC50: 317 µg/mL (≈ 833 µM) for the first, 356 µg/mL (≈ 903 µM) for the second.

First: CCn1cc(C(=O)N/N=C/c2cc(OC)c(OC)c(OC)c2)c(=O)c2ccc(C)nc21
Second: CCn1cc(C(=O)N/N=C/c2cccc(Cl)c2)c(=O)c2ccc(C)nc21
The EC50 of the first is 2.3-fold lower: 174 µg/mL (≈ 409 µM) for the first, 394 µg/mL (≈ 1070 µM) for the second.

`CCn1cc(C(=O)N/N=C/c2ccccn2)c(=O)c2ccc(C)nc21` and `CCn1cc(C(=O)N/N=C/c2ccccc2Cl)c(=O)c2ccc(C)nc21` are within 1.5-fold of each other in EC50: 170 µg/mL (≈ 508 µM) for the first, 246 µg/mL (≈ 666 µM) for the second.

`CCn1cc(C(=O)N/N=C/c2ccc(F)cc2)c(=O)c2ccc(C)nc21` and `CCn1cc(C(=O)N/N=C/c2ccc(Cl)cc2)c(=O)c2ccc(C)nc21` are within 1.5-fold of each other in EC50: 234 µg/mL (≈ 665 µM) for the first, 308 µg/mL (≈ 834 µM) for the second.

The compounds below were run on Fusarium oxysporum (assay: Fungicidal activity against Fusarium oxysporum by poisoned food technique). Settings: read-out: ED50 (the source's name).
Assay type: functional

Compared with `CCn1cc(C(=O)N/N=C/c2ccc(O)c(OC)c2)c(=O)c2ccc(C)nc21`, `CCOc1cc(/C=N/NC(=O)c2cn(CC)c3nc(C)ccc3c2=O)ccc1O` is 2-fold lower in EC50: 377 µg/mL (≈ 991 µM) for the first, 185 µg/mL (≈ 469 µM) for the second.

`CCn1cc(C(=O)N/N=C/c2cc(OC)c(OC)c(OC)c2)c(=O)c2ccc(C)nc21` and `CCn1cc(C(=O)N/N=C/c2cccc(Cl)c2)c(=O)c2ccc(C)nc21` are within 1.5-fold of each other in EC50: 102 µg/mL (≈ 241 µM) for the first, 132 µg/mL (≈ 358 µM) for the second.

Going from `CCn1cc(C(=O)N/N=C/c2ccccn2)c(=O)c2ccc(C)nc21` to `CCn1cc(C(=O)N/N=C/c2ccccc2Cl)c(=O)c2ccc(C)nc21`, the EC50 rises from 79.1 µg/mL (≈ 236 µM) to 143 µg/mL (≈ 389 µM) (1.8-fold).

`CCn1cc(C(=O)N/N=C/c2ccc(F)cc2)c(=O)c2ccc(C)nc21` and `CCn1cc(C(=O)N/N=C/c2ccc(Cl)cc2)c(=O)c2ccc(C)nc21` are within 1.5-fold of each other in EC50: 79.9 µg/mL (≈ 227 µM) for the first, 119 µg/mL (≈ 322 µM) for the second.

These compounds were tested on Spodoptera litura (assay: Insecticidal activity against third-instar larval stage of Spodoptera litura assessed as mortality at 0.1% applied topically on the ventral side of the larvae measured after 24 hr by contact method). Settings: not given.
Assay type: functional
Procedure, shortened: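 Field-collected larvae are reared in the lab at 27 ± 1 °C and 70% RH. Two microliters of a 0.1% dichloromethane solution is applied to the ventral side. Ten treated larvae are kept per glass bottle and fed fresh castor leaves. Mortality is recorded at 24 h. Triplicate, solvent control.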

Compared with `CCn1cc(C(=O)N/N=C/c2ccc(O)c(OC)c2)c(=O)c2ccc(C)nc21`, `CCOc1cc(/C=N/NC(=O)c2cn(CC)c3nc(C)ccc3c2=O)ccc1O` is lower in mortality: 20% for the first, 10% for the second.

`CCn1cc(C(=O)N/N=C/c2cc(OC)c(OC)c(OC)c2)c(=O)c2ccc(C)nc21` and `CCn1cc(C(=O)N/N=C/c2ccccc2Cl)c(=O)c2ccc(C)nc21` are the same in mortality: 10% for the first, 10% for the second.

What follows are compounds tested on Alternaria porri (assay: Fungicidal activity against Alternaria porri by poisoned food technique). Settings: read-out: ED50 (the source's name).
Assay type: functional

`CCn1cc(C(=O)N/N=C/c2ccc(O)c(OC)c2)c(=O)c2ccc(C)nc21` and `CCOc1cc(/C=N/NC(=O)c2cn(CC)c3nc(C)ccc3c2=O)ccc1O` are within 1.5-fold of each other in EC50: 128 µg/mL (≈ 337 µM) for the first, 92.1 µg/mL (≈ 234 µM) for the second.

`CCn1cc(C(=O)N/N=C/c2cc(OC)c(OC)c(OC)c2)c(=O)c2ccc(C)nc21` and `CCn1cc(C(=O)N/N=C/c2cccc(Cl)c2)c(=O)c2ccc(C)nc21` are within 1.5-fold of each other in EC50: 79.4 µg/mL (≈ 187 µM) for the first, 98.8 µg/mL (≈ 268 µM) for the second.

`CCn1cc(C(=O)N/N=C/c2ccccn2)c(=O)c2ccc(C)nc21` and `CCn1cc(C(=O)N/N=C/c2ccccc2Cl)c(=O)c2ccc(C)nc21` are within 1.5-fold of each other in EC50: 77.3 µg/mL (≈ 230 µM) for the first, 90.1 µg/mL (≈ 244 µM) for the second.

`CCn1cc(C(=O)N/N=C/c2ccc(F)cc2)c(=O)c2ccc(C)nc21` and `CCn1cc(C(=O)N/N=C/c2ccc(Cl)cc2)c(=O)c2ccc(C)nc21` are within 1.5-fold of each other in EC50: 64.8 µg/mL (≈ 184 µM) for the first, 87.2 µg/mL (≈ 236 µM) for the second.

These compounds were tested on Athelia rolfsii (assay: Fungicidal activity against Athelia rolfsii by poisoned food technique). Settings: Agroathelia rolfsii; read-out: ED50 (the source's name).
Assay type: functional

`CCn1cc(C(=O)N/N=C/c2ccc(O)c(OC)c2)c(=O)c2ccc(C)nc21` and `CCOc1cc(/C=N/NC(=O)c2cn(CC)c3nc(C)ccc3c2=O)ccc1O` are within 1.5-fold of each other in EC50: 460 µg/mL (≈ 1210 µM) for the first, 384 µg/mL (≈ 974 µM) for the second.

Going from `CCn1cc(C(=O)N/N=C/c2cc(OC)c(OC)c(OC)c2)c(=O)c2ccc(C)nc21` to `CCn1cc(C(=O)N/N=C/c2cccc(Cl)c2)c(=O)c2ccc(C)nc21`, the EC50 rises from 186 µg/mL (≈ 438 µM) to 439 µg/mL (≈ 1190 µM) (2.4-fold).

First: CCn1cc(C(=O)N/N=C/c2ccccn2)c(=O)c2ccc(C)nc21
Second: CCn1cc(C(=O)N/N=C/c2ccccc2Cl)c(=O)c2ccc(C)nc21
The EC50 of the first is 2.9-fold lower: 198 µg/mL (≈ 590 µM) for the first, 570 µg/mL (≈ 1550 µM) for the second.

First: CCn1cc(C(=O)N/N=C/c2ccc(F)cc2)c(=O)c2ccc(C)nc21
Second: CCn1cc(C(=O)N/N=C/c2ccc(Cl)cc2)c(=O)c2ccc(C)nc21
The EC50 of the first is 2-fold lower: 220 µg/mL (≈ 624 µM) for the first, 438 µg/mL (≈ 1190 µM) for the second.

Each compound was assayed on Spodoptera litura (assay: Insecticidal activity against third-instar larval stage of prestarved Spodoptera litura in castor leaf assessed as mortality at 0.1% treated for 2 secs before larval infestation measured after 24 hr by feeding method). Settings: not given.
Assay type: functional
Procedure, shortened: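 Castor leaf is dipped 2 s in 0.1% compound solution, air-dried, and placed on moist filter paper in 9 cm Petri plates. Larvae starved 4 h beforehand are released singly, one per plate. Thirty replicates per treatment, solvent control. Mortality is scored after 24 h.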

Going from `CCn1cc(C(=O)N/N=C/c2ccc(O)c(OC)c2)c(=O)c2ccc(C)nc21` to `CCOc1cc(/C=N/NC(=O)c2cn(CC)c3nc(C)ccc3c2=O)ccc1O`, the mortality falls from 100% to 90%.

`CCn1cc(C(=O)N/N=C/c2cc(OC)c(OC)c(OC)c2)c(=O)c2ccc(C)nc21` and `CCn1cc(C(=O)N/N=C/c2cccc(Cl)c2)c(=O)c2ccc(C)nc21` are the same in mortality: 90% for the first, 90% for the second.

First: CCn1cc(C(=O)N/N=C/c2ccccn2)c(=O)c2ccc(C)nc21
Second: CCn1cc(C(=O)N/N=C/c2ccccc2Cl)c(=O)c2ccc(C)nc21
The mortality of the first is higher: 100% for the first, 10% for the second.

First: CCn1cc(C(=O)N/N=C/c2ccc(F)cc2)c(=O)c2ccc(C)nc21
Second: CCn1cc(C(=O)N/N=C/c2ccc(Cl)cc2)c(=O)c2ccc(C)nc21
The mortality of the first is higher: 50% for the first, 40% for the second.
